Published values of several laboratories.
Protocols differ between the studies behind these lines.
Matrix: plasma

| host | route | dose | notes | quantity | value | Structure (SMILES) |
| --- | --- | --- | --- | --- | --- | --- |
| female BALB/c mouse | intravenous | 1 mg/kg |  | MRT(0-inf) | 1.2 h | CC(C)(Nc1nc(-c2ccccn2)nc2ccccc12)c1ccccn1 |
| male CD-1 mouse | oral | 50 mg/kg |  | MRT(0-inf) | 2 h | CNC(=O)c1cc(OC)cc2c(N3CCc4c(cc(Cn5ccnc5)cc4-c4cn(C)nc4C(F)(F)F)C3=O)ccnc12 |
| male CD-1 mouse | intravenous | 2 mg/kg |  | MRT(0-inf) | 0.103 h | COc1cc(C2Oc3cc([C@H]4Oc5cc(O)cc(O)c5C(=O)[C@@H]4O)ccc3OC2CO)ccc1O (stereo partly shown) |
| male CD-1 mouse | oral | 5 mg/kg | single dose | MRT(0-t) | 5.4 h | COc1nc(-c2cc(C)c(N[C@@H](C)c3cc(F)cc(F)c3)nn2)ccc1-n1cnc(C)c1 |
| male CD-1 mouse | oral | 50 mg/kg |  | MRT(0-inf) | 3.5 h | Cc1ccc2cncc(N3CCc4c(cc(Cn5ccnc5)cc4-c4cn(C)nc4C(F)(F)F)C3=O)c2c1 |
| female BALB/c mouse | oral | 50 mg/kg |  | MRT(0-inf) | 5.7 h | c1ccc(-c2nc(N3CCC(c4ccccn4)C3)c3ccccc3n2)nc1 (stereo not shown) |
| male CD-1 mouse | oral | 50 mg/kg |  | MRT(0-inf) | 2.5 h | CCc1cc(OC)c2nccc(N3CCc4c(cc(Cn5ccnc5)cc4-c4cn(C)nc4C(F)(F)F)C3=O)c2c1 |
| mouse | intraperitoneal | 85 µmol/kg | single dose | MRT(0-inf) | 11.9 h | CC1(C)CC[C@]2(C(=O)O)CC[C@]3(C)C(=CC[C@@H]4[C@@]5(C)C[C@@H](O)[C@H](OC(=O)/C=C/c6ccc(O)cc6)C(C)(C)[C@@H]5CC[C@]43C)[C@@H]2C1 (relative stereo) |
| male CD-1 mouse | intravenous | 1 mg/kg | single dose | MRT(0-t) | 3.3 h | COc1nc(-c2cc(C)c(N[C@@H](C)c3c(F)cc(F)cc3F)nn2)ccc1-n1cnc(C)c1 |
| male CD-1 mouse | oral | 10 mg/kg |  | MRT(0-inf) | 3.54 h | Cc1cc(NC(=O)c2cccc3cc(-c4cccc5[nH]nc(N)c45)ccc23)ccc1F |
